According to article PMC4936951 (Molecular pharmaceutics, 2016):
Values joined by “and” are separate entries in the source; they are usually repeats but may differ in a detail not shown here. Equal entries are not always repeated. Where two headings read alike, the source gives them in different places.

Experiments:
δ-opioid receptor = details: read-out: Ki (binding affinity); δ-opioid receptor antagonist; cited from earlier work
[1] = tested on: δOR+ (HCT 116/δOR) and δOR− (HCT 116) tumor xenografts; test: Dose determination by in vivo fluorescence imaging of bilateral tumor xenografts; parameters: species or system nu/nu mice; details: 50 nmol/kg i.v., 24 h post-administration
Method in brief: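 Female nu/nu mice received 8×10^6 cells, HCT 116 in the left flank and HCT 116/δOR in the right, and were imaged after 1 week. Dose given by tail-vein i.v. injection. Animals imaged immediately to confirm injection, then at 24 h, on an IVIS 200. Agent stored in dark aliquots at −80°C; animals kept in a dark chamber. Autofluorescence ratio taken from radiance in identical ROIs on background-subtracted Cy5 and autofluorescence images.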

HCT 116/δOR cells = type: cell-based, human
Method in brief: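 HCT 116/δOR cells (DMEM/F12, 10% calf serum, 1% pen/strep) on glass-bottom dishes, PBS-rinsed, exposed to 2.5 nM agent in Fluorobrite DMEM at 37°C, 5% CO2. Imaged every 30 s for 15 min; then rinsed and imaged in fresh medium, 4 fields every 10 min to 24 h (40× oil, Cy5, 1.5 s). Per-cell ROI intensity×area gave cytoplasm and membrane (total minus cytoplasm) fluorescence; 11–25 cells/day, three days.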

[2] = tested on: δOR+ (HCT 116/δOR) and δOR− (HCT 116) tumor xenografts; type: in vivo, athymic nude female mice; details: for Rate of uptake, Slope × 10^7 / Rate of clearance, Slope × 10^7: linear regression, n=5
Method in brief: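 Athymic nude female mice carried bilateral xenografts of 8×10^6 HCT 116 (left) and HCT 116/δOR (right) cells, grown to mean 500 mm3 by caliper (length×width²/2). Single i.v. dose of 4.5 nmol/kg. IVIS 200 Cy5 imaging at 3, 9, 15, 30, 45 min and 1.5, 3, 6, 12, 18, 24, 48, 72, 96, 168 h. Readout after background subtraction and pre-injection autofluorescence correction: ROI mean surface radiance in efficiency units.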

[3] = tested on: tumors and organs (spleen, pancreas, liver, kidneys, GI tract, heart, lungs); test: Ex vivo biodistribution by fluorescence imaging of excised tumors and organs; type: in vivo, mice; details: 4.5 nmol/kg
Method in brief: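 Separate group of bilateral HCT 116 / HCT 116/δOR xenograft mice given 4.5 nmol/kg. At 0, 7.5 min, 15 min, 45 min, 3 h, 6 h, 24 h and 48 h: imaged in vivo, then euthanized. Tumors, spleen, pancreas, liver, kidneys, GI tract, heart and lungs excised and fluorescence-imaged ex vivo. Animals kept in low light after dosing.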

[4] = tested on: HCT 116/δOR (positive) and HCT 116/RFP (negative) DWC tumors; test: Intravital confocal microscopy in dorsal skinfold window chamber; type: in vivo, mouse
Method in brief: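 Dorsal skinfold window chamber mice carrying HCT 116/δOR or HCT 116/RFP tumors received 45 nmol/kg via tail vein. Confocal imaging with 25× lens, 3570 pixels/min: continuous for 30 min, including 1, 1.5, 2 and 5 min frames, then further time points up to 24 h. Mean intensity ROIs placed in the vessel interior, in adjacent tumor tissue, and over tumor across time.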

[5] = 45 nmol/kg via tail vein, δOR negative tumor vessel

In the case of Dmt-Tic-Lys(Cy5)-OH [Dmt-Tic-Cy5], the Ki (δ-opioid receptor) is listed as 3 nM, the “fold of enhancement (FOE) δOR+ tumor relative to δOR− tumor” value [1] is listed as 5 fold and the “maximum ratio of fluorescence inside (cytoplasm)/outside (cell membrane)” value (HCT 116/δOR cells; 2.5 nM) is listed as 1.69. For the same substance, the “time to observed cell-surface labeling after addition of ligand” value (HCT 116/δOR cells; 2.5 nM) was ~ 2 min and 2 min, the “period of gradual tumor cell internalization” value (HCT 116/δOR cells; after addition of agent) was 6 h and ~ 7 h and 7 h and the “time of clearance from δOR− tumor (nearly pre-injection levels)” value ([2]; 4.5 nmol/kg i.v.) was no more than 6 h. For the same substance, the “time of maximum fluorescence in δOR− tumor” value ([2]; 4.5 nmol/kg i.v.) was 15 min, the “time of maximum fluorescence signal in δOR+ tumor” value ([2]; 4.5 nmol/kg i.v.) was 3 h and the “time of systemic clearance” value ([2]; 4.5 nmol/kg i.v., based on clearance from negative tumor) was no more than 6 h. The “enhancement in positive tumor relative to negative tumor” value ([2]; 4.5 nmol/kg, from 30 min to 96 h post-administration) was greater than 3 fold, the “Mean FOE (+ tumor/− tumor)” value ([2]; 4.5 nmol/kg, time 0.15 h) was 2.7 and the “Mean FOE (+ tumor/− tumor)” value ([2]; 4.5 nmol/kg, time 0.25 h) was 2.7. The “Mean FOE (+ tumor/− tumor)” value ([2]; 4.5 nmol/kg, time 0.50 h) was 3.2, the “Mean FOE (+ tumor/− tumor)” value ([2]; 4.5 nmol/kg, time 0.75 h) was 4.5 and the “Mean FOE (+ tumor/− tumor)” value ([2]; 4.5 nmol/kg, time 1 h) was 6.5. For the same substance, the “Mean FOE (+ tumor/− tumor)” value ([2]; 4.5 nmol/kg, time 3 h) was 9.7, the “Mean FOE (+ tumor/− tumor)” value ([2]; 4.5 nmol/kg, time 6 h) was 17.5 and the “Mean FOE (+ tumor/− tumor)” value ([2]; 4.5 nmol/kg, time 12 h) was 13.5. For the same substance, the “Mean FOE (+ tumor/− tumor)” value ([2]; 4.5 nmol/kg, time 18 h) was 26.7, the “Mean FOE (+ tumor/− tumor)” value ([2]; 4.5 nmol/kg, time 24 h) was 20.6 and the “Mean FOE (+ tumor/− tumor)” value ([2]; 4.5 nmol/kg, time 48 h) was 8.9. The “Mean FOE (+ tumor/− tumor)” value ([2]; 4.5 nmol/kg, time 72 h) was 10.8, the “Mean FOE (+ tumor/− tumor)” value ([2]; 4.5 nmol/kg, time 96 h) was 5.6 and the “Mean FOE (+ tumor/− tumor)” value ([2]; 4.5 nmol/kg, time 168 h) was 1.8. The “ratio of enhancement in target positive tumors” value ([2]; maintained from 6 h to 24 h post-administration) was “approximately 20 fold”, the “Rate of uptake, Slope × 10^7” value ([2]; δOR+ tumor, 0 to 0.75 h) was 264 Efficiency/h and the “Rate of clearance, Slope × 10^7” value ([2]; δOR+ tumor, 3 to 96 h) was −1.45 Efficiency/h. The “Rate of uptake, Slope × 10^7” value ([2]; δOR− tumor, 0 to 0.25 h) was 211 Efficiency/h, the “Rate of clearance, Slope × 10^7” value ([2]; δOR− tumor, 0.25 to 24 h) was −14.6 Efficiency/h and the “fluorescence signal in heart, lungs, GI tract, spleen and pancreas (ex vivo)” value [3] was “minimal to no fluorescence signal”. The “time of decrease to pre-injection levels in kidney and liver (ex vivo)” value ([3]; n=5) was no more than 24 h, the “time of highest fluorescence signal in kidney and liver (ex vivo)” value ([3]; n=5) was 15 min and the “time of clearance from tumor vasculature” value [4, 5] was no more than 2 min. For the same substance, the “time to peak intensity in tumor vasculature” value [4, 5] was no more than 1 min, the “time of highest fluorescence intensity in negative tumor (intravital)” value ([4]; 45 nmol/kg, HCT 116/RFP DWC tumor) was 10 min and the “time of highest fluorescence intensity in positive tumor (intravital)” value ([4]; 45 nmol/kg, HCT 116/δOR DWC tumor) was 30 min. For the same substance, the “time of clearance of fluorescence from negative tumor (intravital)” value ([4]; 45 nmol/kg, positive tumor still strong signal) was no more than 24 h.
